# According to ChEMBL document CHEMBL1129625, “11-substituted (R)-aporphines: synthesis, pharmacology, and modeling of D2A and 5-HT1A receptor interactions” (J Med Chem, 1996):
# What was measured:
# [1] = biological target: T1, 5-hydroxytryptamine receptor 1A (Rattus norvegicus, UniProt P19327); experiment: In vitro displacement of [3H]8-OH-DPAT binding to rat hippocampal 5-hydroxytryptamine 1A receptor; type: tissue-based, Hippocampus
# T1 sequence (P19327 whole entry): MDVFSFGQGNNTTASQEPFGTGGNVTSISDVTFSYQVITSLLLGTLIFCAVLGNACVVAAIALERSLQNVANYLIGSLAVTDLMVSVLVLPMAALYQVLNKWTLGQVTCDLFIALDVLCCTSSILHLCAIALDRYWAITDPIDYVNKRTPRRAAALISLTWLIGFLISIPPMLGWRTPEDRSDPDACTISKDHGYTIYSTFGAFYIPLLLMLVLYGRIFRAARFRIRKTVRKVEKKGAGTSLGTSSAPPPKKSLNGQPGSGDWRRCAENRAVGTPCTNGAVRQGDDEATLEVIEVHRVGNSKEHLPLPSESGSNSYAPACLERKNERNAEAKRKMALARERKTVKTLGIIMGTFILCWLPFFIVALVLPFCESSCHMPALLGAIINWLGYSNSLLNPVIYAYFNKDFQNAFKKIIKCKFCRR
# [2] = biological target: T2, D(2) dopamine receptor (Homo sapiens, UniProt P14416); experiment: Displacement of [3H]raclopride from human Dopamine receptor D2A
# T2 sequence (P14416 whole entry): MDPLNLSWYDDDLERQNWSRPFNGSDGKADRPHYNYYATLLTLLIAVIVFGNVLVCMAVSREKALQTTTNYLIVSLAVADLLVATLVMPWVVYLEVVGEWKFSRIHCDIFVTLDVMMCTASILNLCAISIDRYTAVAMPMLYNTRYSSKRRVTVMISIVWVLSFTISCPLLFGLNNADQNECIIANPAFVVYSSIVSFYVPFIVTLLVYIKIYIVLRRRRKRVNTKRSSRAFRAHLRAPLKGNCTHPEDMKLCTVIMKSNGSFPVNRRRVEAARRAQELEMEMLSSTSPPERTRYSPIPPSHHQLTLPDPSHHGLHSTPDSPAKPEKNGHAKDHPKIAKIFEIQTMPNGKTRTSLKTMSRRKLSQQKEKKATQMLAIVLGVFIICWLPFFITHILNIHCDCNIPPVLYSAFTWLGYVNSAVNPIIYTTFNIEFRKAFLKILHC
# [3] = biological target: T3, D(1A) dopamine receptor (Rattus norvegicus, UniProt P18901); experiment: Affinity for dopamine receptor D1 binding measured by competition against [3H]-SCH- 23390 to rat striatal membrane; set-up: species or system Striatum
# T3 sequence (P18901 whole entry): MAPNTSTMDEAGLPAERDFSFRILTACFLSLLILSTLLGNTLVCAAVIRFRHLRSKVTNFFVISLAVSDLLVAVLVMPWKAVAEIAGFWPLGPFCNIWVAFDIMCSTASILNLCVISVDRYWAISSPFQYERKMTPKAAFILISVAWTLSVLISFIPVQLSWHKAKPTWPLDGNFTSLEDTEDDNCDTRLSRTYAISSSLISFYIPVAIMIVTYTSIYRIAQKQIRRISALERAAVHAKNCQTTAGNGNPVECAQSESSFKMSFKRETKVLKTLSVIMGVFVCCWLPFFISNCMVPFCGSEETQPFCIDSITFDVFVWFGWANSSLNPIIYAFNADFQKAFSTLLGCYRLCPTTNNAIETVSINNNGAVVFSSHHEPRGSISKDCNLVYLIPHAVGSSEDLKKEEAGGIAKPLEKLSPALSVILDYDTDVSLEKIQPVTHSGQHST
# In short: (§1)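 Radioligand displacement analysed with a one-site model. D1 sites come from rat striatum and are labelled with [3H]SCH23390. D2A is the cloned human receptor expressed in Ltk- cells and labelled with [3H]raclopride. Ki is the mean ± standard error of n = 2–3 experiments.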
# [4] = biological target: T3, D(1A) dopamine receptor
# [5] = test system: Rattus norvegicus; experiment: In vivo accumulation of DOPA in percent of saline control was determined in limbic forebrain of reserpine pretreated rat at a dose of 3.3 uM/kg; type: functional
# In short: (§2)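 Rats get reserpine 5 mg/kg sc 18–20 h beforehand. A single dose of test drug is given. NSD1015 (117 mg/kg sc) is injected 30 min after drug to block decarboxylase. 5-HTP or DOPA accumulation is measured in limbic forebrain, striatum and cortex and expressed as percent of saline controls, mean ± SEM, n = 2–4. Statistics use one-way ANOVA with Fisher's PLSD.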
# [6] = test system: Rattus norvegicus; experiment: In vivo accumulation of DOPA in percent of saline control was determined in striatum of reserpine pretreated rat at a dose of 3.3 uM/kg; type: functional; in short: as §2
# [7] = test system: Rattus norvegicus; experiment: In vivo accumulation of 5HTP in percent of saline control was determined in limbic forebrain of reserpine pretreated rat at a dose of 3.3 uM/kg; type: functional; in short: as §2
# [8] = test system: Rattus norvegicus; experiment: In vivo accumulation of 5HTP in percent of saline control was determined in striatum of reserpine pretreated rat at a dose of 3.3 uM/kg; type: functional; in short: as §2
# [9] = test system: Rattus norvegicus; experiment: In vivo accumulation of 5HTP in percent of saline control was determined in cortex of reserpine pretreated rat at a dose of 3.3 uM/kg; type: functional; in short: as §2
# [10] = test system: Rattus norvegicus; experiment: In vivo accumulation of DOPA in percent of saline control was determined in cortex of reserpine pretreated rat at a dose of 3.3 uM/kg; type: functional; in short: as §2
# [11] = biological target: T2, D(2) dopamine receptor; experiment: Displacement of [3H]-raclopride fromd human Dopamine receptor D2A expressed in LtK- cells; type: cell-based; in short: as §1
# [12] = test system: Rattus norvegicus; experiment: In vivo accumulation of DOPA in percent of saline control was determined in limbic forebrain of reserpine pretreated rat at a dose of 30 uM/kg; type: functional; in short: as §2
# [13] = test system: Rattus norvegicus; experiment: In vivo accumulation of DOPA in percent of saline control was determined in striatum of reserpine pretreated rat at a dose of 30 uM/kg; type: functional; in short: as §2
# [14] = test system: Rattus norvegicus; experiment: In vivo accumulation of 5HTP in percent of saline control was determined in limbic forebrain of reserpine pretreated rat at a dose of 30 uM/kg; type: functional; in short: as §2
# [15] = test system: Rattus norvegicus; experiment: In vivo accumulation of 5HTP in percent of saline control was determined in striatum of reserpine pretreated rat at a dose of 30 uM/kg; type: functional; in short: as §2
# [16] = test system: Rattus norvegicus; experiment: In vivo accumulation of 5HTP in percent of saline control was determined in cortex of reserpine pretreated rat at a dose of 30 uM/kg; type: functional; in short: as §2
# [17] = test system: Rattus norvegicus; experiment: In vivo accumulation of DOPA in percent of saline control was determined in cortex of reserpine pretreated rat at a dose of 30 uM/kg; type: functional; in short: as §2
# [18] = test system: Rattus norvegicus; experiment: In vivo accumulation of DOPA in percent of saline control was determined in cortex of reserpine pretreated rat at dose of 3.5 uM/kg; type: functional; in short: as §2
# [19] = test system: Rattus norvegicus; experiment: In vivo accumulation of DOPA in percent of saline control was determined in limbic forebrain of reserpine pretreated rat at dose of 3.5 uM/kg; type: functional; in short: as §2
# [20] = test system: Rattus norvegicus; experiment: In vivo accumulation of 5HTP in percent of saline control was determined in limbic forebrain of reserpine pretreated rat at dose of 3.5 uM/kg; type: functional; in short: as §2
# [21] = test system: Rattus norvegicus; experiment: In vivo accumulation of 5HTP in percent of saline control was determined in striatum of reserpine pretreated rat at dose of 3.5 uM/kg; type: functional; in short: as §2
# [22] = test system: Rattus norvegicus; experiment: In vivo accumulation of 5HTP in percent of saline control was determined in cortex of reserpine pretreated rat at dose of 3.5 uM/kg; type: functional; in short: as §2
# [23] = test system: Rattus norvegicus; experiment: In vivo accumulation of DOPA in percent of saline control was determined in striatum of reserpine pretreated rat at dose of 3.5 uM/kg; type: functional; in short: as §2
# [24] = test system: Rattus norvegicus; experiment: In vivo accumulation of DOPA in percent of saline control was determined in limbic forebrain of reserpine pretreated rat at a dose of 2.9 uM/kg; type: functional
# In short: (§3)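 Reserpine 5 mg/kg sc given 18–20 h before. Single test dose given; 30 min later decarboxylase inhibited with NSD1015 (117 mg/kg sc). 5-HTP or DOPA accumulation measured in limbic forebrain, striatum and cortex, expressed as percent of saline controls (mean ± SEM, n = 2–4). Saline-control DOPA levels given in ng/g tissue. One-way ANOVA with Fischer's PLSD, p < 0.05.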
# [25] = test system: Rattus norvegicus; experiment: In vivo accumulation of DOPA in percent of saline control was determined in striatum of reserpine pretreated rat at a dose of 2.9 uM/kg; type: functional; in short: as §3
# [26] = test system: Rattus norvegicus; experiment: In vivo accumulation of 5HTP in percent of saline control was determined in striatum of reserpine pretreated rat at a dose of 2.9 uM/kg; type: functional; in short: as §3
# [27] = test system: Rattus norvegicus; experiment: In vivo accumulation of DOPA in percent of saline control was determined in cortex of reserpine pretreated rat at a dose of 2.9 uM/kg; type: functional; in short: as §3
# [28] = test system: Rattus norvegicus; experiment: In vivo accumulation of 5HTP in percent of saline control was determined in cortex of reserpine pretreated rat at a dose of 2.9 uM/kg; type: functional; in short: as §3
# [29] = test system: Rattus norvegicus; experiment: In vivo accumulation of 5HTP in percent of saline control was determined in limbic forebrain of reserpine pretreated rat at a dose of 2.9 uM/kg; type: functional; in short: as §3
# [30] = test system: Rattus norvegicus; experiment: In vivo accumulation of DOPA in percent of saline control was determined in limbic forebrain of reserpine pretreated rat at dose of 3.2 uM/kg; type: functional; in short: as §2
# [31] = test system: Rattus norvegicus; experiment: In vivo accumulation of DOPA in percent of saline control was determined in striatum of reserpine pretreated rat at dose of 3.2 uM/kg; type: functional; in short: as §2
# [32] = test system: Rattus norvegicus; experiment: In vivo accumulation of 5HTP in percent of saline control was determined in limbic forebrain of reserpine pretreated rat at dose of 3.2 uM/kg; type: functional; in short: as §2
# [33] = test system: Rattus norvegicus; experiment: In vivo accumulation of 5HTP in percent of saline control was determined in striatum of reserpine pretreated rat at dose of 3.2 uM/kg; type: functional; in short: as §2
# [34] = test system: Rattus norvegicus; experiment: In vivo accumulation of 5HTP in percent of saline control was determined in cortex of reserpine pretreated rat at dose of 3.2 uM/kg; type: functional; in short: as §2
# [35] = test system: Rattus norvegicus; experiment: In vivo accumulation of DOPA in percent of saline control was determined in cortex of reserpine pretreated rat at dose of 3.2 uM/kg; type: functional; in short: as §2
# [36] = test system: Rattus norvegicus; experiment: In vivo accumulation of DOPA in percent of saline control was determined in limbic forebrain of reserpine pretreated rat at a dose of 3.7 uM/kg; type: functional; in short: as §2
# [37] = test system: Rattus norvegicus; experiment: In vivo accumulation of DOPA in percent of saline control was determined in striatum of reserpine pretreated rat at a dose of 3.7 uM/kg; type: functional; in short: as §2
# [38] = test system: Rattus norvegicus; experiment: In vivo accumulation of 5HTP in percent of saline control was determined in limbic forebrain of reserpine pretreated rat at a dose of 3.7 uM/kg; type: functional; in short: as §2
# [39] = test system: Rattus norvegicus; experiment: In vivo accumulation of 5HTP in percent of saline control was determined in cortex of reserpine pretreated rat at a dose of 3.7 uM/kg; type: functional; in short: as §2
# [40] = test system: Rattus norvegicus; experiment: In vivo accumulation of DOPA in percent of saline control was determined in cortex of reserpine pretreated rat at a dose of 3.7 uM/kg; type: functional; in short: as §2
# [41] = test system: Rattus norvegicus; experiment: In vivo accumulation of 5HTP in percent of saline control was determined in striatum of reserpine pretreated rat at a dose of 3.7 uM/kg; type: functional; in short: as §2
Structure (SMILES),Ki [1] [nM],Ki [2] [nM],Ki [4] [nM],Ki [11] [nM],other results
COc1cccc2c1-c1cccc3c1[C@@H](C2)N(C(C)C)CC3,375,1000,,,Ki [3]: > 10 µM
CN1CCc2cccc3c2[C@H]1Cc1cccc(C#N)c1-3,41.1,183,279,,
COc1cccc2c1-c1cccc3c1[C@@H](C2)N(C)CC3,5.1,551,606,,
CCc1cccc2c1-c1cccc3c1[C@@H](C2)N(C)CC3,4.5,79.2,270,,Accumulation [5]: 87; Accumulation [6]: 92; Accumulation [7]: 83; Accumulation [8]: 95; Accumulation [9]: 104; Accumulation [10]: 100
COc1cccc2c1-c1cccc3c1[C@@H](C2)NCC3,8.3,,> 5000,> 1000,
CCCN1CCc2cccc3c2[C@H]1Cc1cccc(OC)c1-3,31.3,,> 5000,826,Accumulation [12]: 66; Accumulation [13]: 43; Accumulation [14]: 96; Accumulation [15]: 87; Accumulation [16]: 89; Accumulation [17]: 82
Oc1cccc2c1-c1cccc3c1[C@@H](C2)N(Cc1ccccc1)CC3,> 5000,,> 3000,> 1000,
COc1cccc2c1-c1cccc3c1[C@@H](C2)N(Cc1ccccc1)CC3,3220,,> 10000,> 1000,
CN1CCc2cccc3c2[C@H]1Cc1cccc(O)c1-3,,,,,Accumulation [18]: 103; Accumulation [19]: 67; Accumulation [20]: 98; Accumulation [21]: 83; Accumulation [22]: 93; Accumulation [23]: 30
C=Cc1cccc2c1-c1cccc3c1[C@@H](C2)N(C)CC3,6,177,,,Ki [3]: 0.72 µM
CN1CCc2cccc3c2[C@H]1Cc1cccc(-c2ccccc2)c1-3,1.8,233,,,Ki [3]: 3.63 µM; Accumulation [24]: 95; Accumulation [25]: 93; Accumulation [26]: 106; Accumulation [27]: 107; Accumulation [28]: 133; Accumulation [29]: 95
CCCN1CCc2cccc3c2[C@H]1Cc1cccc(O)c1-3,,,,,Accumulation [30]: 66; Accumulation [31]: 29; Accumulation [32]: 122; Accumulation [33]: 97; Accumulation [34]: 87; Accumulation [35]: 106
Cc1cccc2c1-c1cccc3c1[C@@H](C2)N(C)CC3,14.4,201,700,,
CN1CCc2cccc3c2[C@H]1Cc1cccc(C(N)=O)c1-3,198,,> 4000,> 10000,
Oc1cccc2c1-c1cccc3c1[C@@H](C2)NCC3,5.7,,1100,> 1000,Accumulation [36]: 78; Accumulation [37]: 71; Accumulation [38]: 108; Accumulation [39]: 122; Accumulation [40]: 96; Accumulation [41]: 89
COc1ccccc1-c1cccc2c1-c1cccc3c1[C@@H](C2)N(C)CC3,26.9,,> 3000,1330,
CC(=O)c1cccc2c1-c1cccc3c1[C@@H](C2)N(C)CC3,57.1,,,311,Ki [3]: 4.69 µM
CC(C)N1CCc2cccc3c2[C@H]1Cc1cccc(O)c1-3,437,,> 10000,1010,
CN1CCc2cccc3c2[C@H]1Cc1cccc(OS(=O)(=O)C(F)(F)F)c1-3,7.7,195,386,,
